Screening data: PubChem, The Scripps Research Institute Molecular Screening Center
CHRM5 antagonist = blocks acetylcholine activation of human M5 receptor; CHO-hM5 cells, Fluo-8 calcium fluorescence, ACh EC80; AID 624040; inhibition, % at 3 µM; 360,000 tested, 0.59% active;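 active = inhibition above a per-plate cutoff, the mean of that plate's test compounds plus 3 SD, cut at about 27% in these data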;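 note: 0% = acetylcholine EC80 with DMSO and 100% = DMSO without agonist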
CHRM4 agonist = agonists of human muscarinic M4 receptor (CHRM4). P08173. CHO-K1 hM4/Gqi5, Fluo-8 calcium fluorescence; vehicle 0%, full acetylcholine response 100%. activation, % at 3 µM. 360,000 tested, 0.14% active. AID 624127;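 active = activation above the run mean over all test wells plus 3 SD, cut at about 32% in these data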;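 note: peak over basal fluorescence ratio per well then scaled between controls; 0% = DMSO wells and 100% = acetylcholine at EC100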
Target sequence (P08173 whole entry, looked up): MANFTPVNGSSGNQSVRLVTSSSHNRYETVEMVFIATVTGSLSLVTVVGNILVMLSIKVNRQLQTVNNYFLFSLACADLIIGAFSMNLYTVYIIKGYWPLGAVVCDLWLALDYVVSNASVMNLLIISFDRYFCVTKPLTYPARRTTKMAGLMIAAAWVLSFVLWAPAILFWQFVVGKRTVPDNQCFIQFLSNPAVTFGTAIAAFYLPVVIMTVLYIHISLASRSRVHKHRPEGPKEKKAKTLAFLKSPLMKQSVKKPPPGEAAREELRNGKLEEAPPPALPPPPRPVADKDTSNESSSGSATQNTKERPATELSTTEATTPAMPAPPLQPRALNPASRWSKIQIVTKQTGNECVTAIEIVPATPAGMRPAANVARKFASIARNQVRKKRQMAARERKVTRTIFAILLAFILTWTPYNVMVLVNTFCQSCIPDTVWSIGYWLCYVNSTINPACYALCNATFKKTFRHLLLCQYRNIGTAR
M5 PAM = CHRM5 positive allosteric modulation | P08912 | activation, % at 3 µM | CHO-K1 hM5, Fluo-8 calcium, ACh EC20 PAM; 0% = ACh EC20, 100% = ACh EC100 | AID 624038 | 360,000 tested, 0.3% active;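 active = activation above the run cutoff, the mean activation of all test compounds plus 3 SD, cut at about 18% in these data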
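Measured by: Fluo-8 calcium fluorescence; material: human M5 receptor in CHO-K1 cells; schedule: Post-acetylcholine fluorescence recording 140 s; benchmarks: low control EC20 acetylcholine (0%), high control EC100 acetylcholine (100%); read-out: Max/basal fluorescence ratio as % of EC20–EC100 ACh window; compound: single dose, 3 µM nominal final test concentration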
CHRM5 agonist = agonists of human muscarinic M5 receptor (CHRM5); P08912; 360,000 tested, 0.19% active; activation, % at 3 µM; CHO-K1 hM5 cells, Fluo-8 calcium fluorescence; 0% DMSO wells, 100% maximal acetylcholine response;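 active = activation above the run's mean over test compounds plus 3 SD, cut at about 23% in these data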;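 note: signal is peak over basal fluorescence ratio across the kinetic read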
M4 PAM = positive allosteric modulators of human muscarinic M4 receptor; activation, % at 3 µM; AID 624126; CHO-K1 hM4/Gqi5, Fluo-8 calcium fluorescence, ACh EC20; 0% = ACh EC20, 100% = maximal ACh; 360,000 tested, 0.4% active; P08173;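 active = activation above its plate's cutoff, the mean activation of sample wells plus 3 SD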
M4 antag = CHRM4 antagonism in calcium assay. P08173. CHO-hM4 cells, ACh EC80, Fluo-8 calcium fluorescence. inhibition, % at 3 µM. 360,000 tested, 0.73% active;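 active = inhibition above its plate's cutoff, the mean inhibition of sample wells plus 3 SD, cut at about 27% in these data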;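 note: 0% = acetylcholine EC80 with DMSO and 100% = DMSO without agonist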
Numbers without * were called inactive; ! = not active in a repeat. Compounds with a hit are over-represented: about 1.9% of the library has one in this group of screens.

`COc1ccc(S(=O)(=O)Nc2ccccc2C(=O)Nc2nc(-c3ccc(F)cc3)cs2)cc1OC` gave CHRM5 antagonist 43.0*, CHRM4 agonist 17.7, M5 PAM -21.4, CHRM5 agonist 6.5, M4 PAM -13.9 and M4 antag 32.6*.
For Cc1cc(C)c(C#N)c(Sc2nc(C)c([N+](=O)[O-])c(C)c2C#N)n1 the results were CHRM5 antagonist 8.4, CHRM4 agonist 1.8, M5 PAM -4.2, CHRM5 agonist -6.8, M4 PAM 41.5* and M4 antag 34.0*.
Screening O=C(O)C1CCC(=O)N(C2CCCCC2)C1c1ccccc1Cl (stereo unspecified) returned CHRM5 antagonist -10.4, CHRM4 agonist 0.5, M5 PAM 18.6*, CHRM5 agonist 2.0, M4 PAM 15.3 and M4 antag 0.2.
For COc1cccc(-c2cc3c(c4c2ccn4C)C2CCC3C2)c1 (stereo unspecified) the results were CHRM5 antagonist 6.3, CHRM4 agonist -1.9, M5 PAM -8.6, CHRM5 agonist -0.1, M4 PAM 1.6 and M4 antag -15.3.
`Cc1c2cc(O)c(=O)cc-2oc2cc(O)c(O)cc12` gave CHRM5 antagonist -3.6, CHRM4 agonist 1.6, M5 PAM 8.2, CHRM5 agonist -0.8, M4 PAM 20.2 and M4 antag 2.8.
`CCCC(=O)NC1=C(Cl)C(=O)c2ccccc2C1=O` gave CHRM5 antagonist 31.5*, CHRM4 agonist 12.0, M5 PAM 0.9, CHRM5 agonist 19.6, M4 PAM -8.4 and M4 antag 61.4*.
CCc1nc2c(OCc3cc(Cl)cc(Cl)c3)cccn2c1N(C)C(=O)c1ccccc1F was read as CHRM5 antagonist 0.9, CHRM4 agonist 4.1, M5 PAM -0.5, CHRM5 agonist -2.7, M4 PAM -6.5 and M4 antag 6.4.
Screening Cc1csc(NC(=O)CSc2nnc(-c3ccoc3C)o2)n1 returned CHRM5 antagonist -1.8, CHRM4 agonist 3.5, M5 PAM -0.2, CHRM5 agonist -1.0, M4 PAM 8.6 and M4 antag -17.1.
`CCCCOC(=O)CCc1c(C)[nH]c(=O)c(C#N)c1C` gave CHRM5 antagonist -3.2, CHRM4 agonist 0.5, M5 PAM 7.8, CHRM5 agonist -1.3, M4 PAM 26.1* and M4 antag -2.0.
Screening CNc1nc2cc([N+](=O)[O-])c([N+](=O)[O-])cc2nc1NC returned CHRM5 antagonist 29.8*, CHRM4 agonist 18.0, M5 PAM -13.9, CHRM5 agonist 11.0, M4 PAM -9.4 and M4 antag 12.7.
CC(=O)c1ccc(N2CCN(C(=O)c3ccc(Cl)c(NC4=NC5CS(=O)(=O)CC5S4)c3)CC2)cc1 (stereo unspecified) was read as CHRM5 antagonist 28.9*, CHRM4 agonist 15.8, M5 PAM 20.8*, CHRM5 agonist -1.4, M4 PAM 48.2* and M4 antag 17.4.
`COC(=O)c1ccc(NC(=O)COC(=O)COc2cccc3c2OC(C)(C)C3)cc1` gave CHRM5 antagonist 15.1, CHRM4 agonist 7.6, M5 PAM -11.4, CHRM5 agonist 1.2, M4 PAM 1.2 and M4 antag 3.4.
Screening C=CCC[C@@H](Cc1ccc(F)cc1)C(=O)OC[C@H]1CCCN1C(=O)[C@@H](CC=C)CC(=O)N[C@H](CO)Cc1ccccc1 returned CHRM5 antagonist 6.3, CHRM4 agonist 18.7, M5 PAM -19.2, CHRM5 agonist 3.0, M4 PAM -11.2 and M4 antag 31.1*.
COc1cccc(C(c2nnnn2C2CCCC2)N2CCN(C/C=C/c3ccccc3)CC2)c1OC (stereo unspecified) was read as CHRM5 antagonist 71.2*, CHRM4 agonist 3.0, M5 PAM -21.6, CHRM5 agonist -7.5, M4 PAM -15.3 and M4 antag 31.3*.
`COc1cccc(CN2CC(C(=O)NCCOc3ccccc3)CCC2=O)c1` (stereo unspecified) gave CHRM5 antagonist 28.9*, CHRM4 agonist 2.3, M5 PAM -13.0, CHRM5 agonist -5.3, M4 PAM -3.0 and M4 antag 2.7.
For CC(C)(C)c1ccc2cccc(F)c2n1 the results were CHRM5 antagonist -5.7, CHRM4 agonist 0.8, M5 PAM 10.4, CHRM5 agonist 1.2, M4 PAM 10.4 and M4 antag -10.0.
COC(=O)C1CCN(S(=O)(=O)c2cc3c4c(c2)CCN4C(=O)CC3)CC1 was read as CHRM5 antagonist -14.8, CHRM4 agonist 0.8, M5 PAM 15.0, CHRM5 agonist -1.4, M4 PAM 10.4 and M4 antag -28.4.
`O=C(Nc1ccc(F)c(Cl)c1)c1ccc2c(c1)OCO2` gave CHRM5 antagonist -13.8, CHRM4 agonist 2.4, M5 PAM 6.1, CHRM5 agonist -7.3, M4 PAM -0.6 and M4 antag -5.4.
For Cc1ccc(NN2C(=O)C=C(c3ccccc3)C2=O)cc1 the results were CHRM5 antagonist 13.7, CHRM4 agonist 4.7, M5 PAM 9.1, CHRM5 agonist 14.6, M4 PAM -15.7 and M4 antag 35.3*.
Screening CC(C)(C)CC(C)(C)NC(=O)c1ccccc1 returned CHRM5 antagonist 4.8, CHRM4 agonist 0.6, M5 PAM 0.9, CHRM5 agonist 3.2, M4 PAM 2.4 and M4 antag -6.2.
Screening CC(NC(=O)c1cc(COc2ccc3ncccc3c2)on1)c1ccc(F)cc1 (stereo unspecified) returned CHRM5 antagonist 35.6*, CHRM4 agonist 21.7, M5 PAM -31.3, CHRM5 agonist -0.7, M4 PAM -32.6 and M4 antag 21.0.
Screening CCOc1ccc(C(=O)CCC(=O)NNC(=O)CCN2CCN(c3ccccc3)CC2)cc1 returned CHRM5 antagonist 2.6, CHRM4 agonist 4.1, M5 PAM 6.4, CHRM5 agonist 0.0, M4 PAM 1.7 and M4 antag -11.6.
CCN(CC)CCNC(=O)c1ccc(NC(=O)c2ccccc2-c2ccc(C(F)(F)F)cc2)cc1 was read as CHRM5 antagonist 80.8*, CHRM4 agonist 3.2, M5 PAM -17.7, CHRM5 agonist -6.9, M4 PAM -17.4 and M4 antag 70.8*.
`Cc1ccc(S(=O)(=O)NNC(=O)C2CCN(Cc3ccccc3)CC2)cc1` gave CHRM5 antagonist 52.7*, CHRM4 agonist 1.2, M5 PAM -18.5, CHRM5 agonist -5.0, M4 PAM -29.7 and M4 antag 41.2*.
Screening c1ccc(CNc2ncnc3ccccc23)cc1 returned CHRM5 antagonist 20.4, CHRM4 agonist 33.8*!, M5 PAM -13.5, CHRM5 agonist 24.0*!, M4 PAM -13.3 and M4 antag 38.2*!.
For CCN(CC)S(=O)(=O)c1cc(C(=O)OC(C)C(=O)NCc2ccco2)ccc1C (stereo unspecified) the results were CHRM5 antagonist 13.2, CHRM4 agonist 0.6, M5 PAM -4.1, CHRM5 agonist 1.7, M4 PAM -2.9 and M4 antag -0.6.
